What was measured:
[1] = test system: MCF-10A; assay: Cytotoxicity against human MCF10A cells at 0.01 uM after 48 hrs by WST1 assay; format: cell-based
[2] = test system: MCF-10A; assay: Cytotoxicity against human MCF10A cells at 0.03 uM after 48 hrs by WST1 assay; format: cell-based
[3] = test system: ACHN; assay: Cytotoxicity against human ACHN cells at 0.1 uM after 48 hrs by WST-1 assay; format: functional
Method in brief: (§1)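 Cells from ATCC were grown in DMEM with 10% heat-inactivated FBS at 37 °C in 5% CO2. Log-phase cells were seeded at 5 × 10^3 per well and left to recover overnight. They were then exposed to a range of compound concentrations for 48 h, with 0.2% DMSO as the vehicle control. CCK-8 (WST) reagent was added for 2 h and absorbance was measured.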

[4] = test system: HCT-116; assay: Cytotoxicity against human HCT116 cells at 0.1 uM after 48 hrs by WST-1 assay; format: functional; method in brief: as §1
[5] = test system: NCI-H460; assay: Cytotoxicity against human NCI-H460 cells at 30 uM after 48 hrs by WST-1 assay; format: functional
Method in brief: (§2)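 Cells from ATCC, grown in DMEM with 10% heat-inactivated FBS at 37 °C in humidified 5% CO2. Log-phase cells seeded at 5 × 10^3 cells/well and left to recover overnight, then exposed to varying compound concentrations for 48 h. Controls received medium with 0.2% DMSO vehicle. CCK-8 ([…]) reagent added at 5 µL/well for 2 h, then absorbance read.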

[6] = test system: NCI-H460; assay: Cytotoxicity against human NCI-H460 cells at 0.03 uM after 48 hrs by WST-1 assay; format: functional; method in brief: as §2
[7] = test system: ACHN; assay: Cytotoxicity against human ACHN cells at 1 uM after 48 hrs by WST-1 assay; format: functional; method in brief: as §1
[8] = test system: HCT-116; assay: Cytotoxicity against human HCT116 cells at 0.3 uM after 48 hrs by WST-1 assay; format: functional; method in brief: as §1
[9] = test system: PANC-1; assay: Cytotoxicity against human PANC1 cells at 30 uM after 48 hrs by WST-1 assay; format: functional; method in brief: as §2
[10] = test system: HCT-116; assay: Cytotoxicity against human HCT116 cells at 0.01 uM after 48 hrs by WST-1 assay; format: functional; method in brief: as §1
[11] = test system: NCI-H460; assay: Cytotoxicity against human NCI-H460 cells at 0.1 uM after 48 hrs by WST-1 assay; format: functional; method in brief: as §2
[12] = test system: ACHN; assay: Cytotoxicity against human ACHN cells at 10 uM after 48 hrs by WST-1 assay; format: functional; method in brief: as §1
[13] = test system: MCF-10A; assay: Cytotoxicity against human MCF10A cells at 0.1 uM after 48 hrs by WST1 assay; format: cell-based
[14] = test system: ACHN; assay: Cytotoxicity against human ACHN cells at 3 uM after 48 hrs by WST-1 assay; format: functional; method in brief: as §1
[15] = test system: MCF-10A; assay: Cytotoxicity against human MCF10A cells at 1 uM after 48 hrs by WST1 assay; format: cell-based
[16] = test system: Calu-1; assay: Cytotoxicity against human Calu1 cells at 0.01 uM after 48 hrs by WST-1 assay; format: functional; method in brief: as §1
[17] = test system: HCT-116; assay: Cytotoxicity against human HCT116 cells at 30 uM after 48 hrs by WST-1 assay; format: functional; method in brief: as §1
[18] = test system: NCI-H460; assay: Cytotoxicity against human NCI-H460 cells after 48 hrs by WST-1 assay; format: functional, cell-based; settings: NCI-H460, 48 h; method in brief: as §2
[19] = test system: MCF-10A; assay: Cytotoxicity against human MCF10A cells after 48 hrs by WST1 assay; format: cell-based
[20] = test system: Calu-1; assay: Cytotoxicity against human Calu1 cells at 3 uM after 48 hrs by WST-1 assay; format: functional; method in brief: as §1
[21] = test system: Calu-1; assay: Cytotoxicity against human Calu1 cells at 1 uM after 48 hrs by WST-1 assay; format: functional; method in brief: as §1
[22] = test system: Calu-1; assay: Cytotoxicity against human Calu1 cells at 30 uM after 48 hrs by WST-1 assay; format: functional; method in brief: as §1
[23] = test system: NCI-H460; assay: Cytotoxicity against human NCI-H460 cells at 1 uM after 48 hrs by WST-1 assay; format: functional; method in brief: as §2
[24] = test system: MCF-10A; assay: Cytotoxicity against human MCF10A cells at 10 uM after 48 hrs by WST1 assay; format: cell-based
[25] = test system: MCF-10A; assay: Cytotoxicity against human MCF10A cells at 3 uM after 48 hrs by WST1 assay; format: cell-based
[26] = test system: PANC-1; assay: Cytotoxicity against human PANC1 cells at 10 uM after 48 hrs by WST-1 assay; format: functional; method in brief: as §2
[27] = test system: ACHN; assay: Cytotoxicity against human ACHN cells at 30 uM after 48 hrs by WST-1 assay; format: functional; method in brief: as §1
[28] = test system: ACHN; assay: Cytotoxicity against human ACHN cells at 0.3 uM after 48 hrs by WST-1 assay; format: functional; method in brief: as §1
[29] = test system: PANC-1; assay: Cytotoxicity against human PANC1 cells at 0.3 uM after 48 hrs by WST-1 assay; format: functional; method in brief: as §2
[30] = test system: HCT-116; assay: Cytotoxicity against human HCT116 cells at 1 uM after 48 hrs by WST-1 assay; format: functional; method in brief: as §1
[31] = test system: MCF-10A; assay: Cytotoxicity against human MCF10A cells at 30 uM after 48 hrs by WST1 assay; format: cell-based
[32] = test system: ACHN; assay: Cytotoxicity against human ACHN cells at 0.03 uM after 48 hrs by WST-1 assay; format: functional; method in brief: as §1
[33] = test system: Calu-1; assay: Cytotoxicity against human Calu1 cells at 0.1 uM after 48 hrs by WST-1 assay; format: functional; method in brief: as §1
[34] = test system: ACHN; assay: Cytotoxicity against human ACHN cells at 0.01 uM after 48 hrs by WST-1 assay; format: functional; method in brief: as §1
[35] = test system: PANC-1; assay: Cytotoxicity against human PANC1 cells at 1 uM after 48 hrs by WST-1 assay; format: functional; method in brief: as §2
[36] = test system: Calu-1; assay: Cytotoxicity against human Calu1 cells at 0.3 uM after 48 hrs by WST-1 assay; format: functional; method in brief: as §1
[37] = test system: HCT-116; assay: Cytotoxicity against human HCT116 cells at 3 uM after 48 hrs by WST-1 assay; format: functional; method in brief: as §1
[38] = test system: ACHN; assay: Cytotoxicity against human ACHN cells after 48 hrs by WST-1 assay; format: functional, cell-based; method in brief: as §1
[39] = test system: NCI-H460; assay: Cytotoxicity against human NCI-H460 cells at 10 uM after 48 hrs by WST-1 assay; format: functional; method in brief: as §2
[40] = test system: MCF-10A; assay: Cytotoxicity against human MCF10A cells at 0.3 uM after 48 hrs by WST1 assay; format: cell-based
[41] = test system: PANC-1; assay: Cytotoxicity against human PANC1 cells at 3 uM after 48 hrs by WST-1 assay; format: functional; method in brief: as §2
[42] = test system: HCT-116; assay: Cytotoxicity against human HCT116 cells at 10 uM after 48 hrs by WST-1 assay; format: functional; method in brief: as §1
[43] = test system: NCI-H460; assay: Cytotoxicity against human NCI-H460 cells at 0.3 uM after 48 hrs by WST-1 assay; format: functional; method in brief: as §2
[44] = test system: Calu-1; assay: Cytotoxicity against human Calu1 cells at 10 uM after 48 hrs by WST-1 assay; format: functional; method in brief: as §1
[45] = test system: PANC-1; assay: Cytotoxicity against human PANC1 cells after 48 hrs by WST-1 assay; format: functional, cell-based; settings: PANC-1, 48 h; method in brief: as §2
[46] = test system: Calu-1; assay: Cytotoxicity against human Calu1 cells after 48 hrs by WST-1 assay; format: functional, cell-based; settings: Calu-1, 48 h; method in brief: as §1
[47] = test system: NCI-H460; assay: Cytotoxicity against human NCI-H460 cells at 3 uM after 48 hrs by WST-1 assay; format: functional; method in brief: as §2
[48] = test system: HCT-116; assay: Cytotoxicity against human HCT116 cells at 0.03 uM after 48 hrs by WST-1 assay; format: functional; method in brief: as §1
[49] = test system: PANC-1; assay: Cytotoxicity against human PANC1 cells at 0.1 uM after 48 hrs by WST-1 assay; format: functional; method in brief: as §2
[50] = test system: Calu-1; assay: Cytotoxicity against human Calu1 cells at 0.03 uM after 48 hrs by WST-1 assay; format: functional; method in brief: as §1
[51] = test system: PANC-1; assay: Cytotoxicity against human PANC1 cells at 0.03 uM after 48 hrs by WST-1 assay; format: functional; method in brief: as §2
[52] = test system: PANC-1; assay: Cytotoxicity against human PANC1 cells at 0.01 uM after 48 hrs by WST-1 assay; format: functional; method in brief: as §2
[53] = test system: NCI-H460; assay: Cytotoxicity against human NCI-H460 cells at 0.01 uM after 48 hrs by WST-1 assay; format: functional; method in brief: as §2
[54] = test system: HCT-116; assay: Cytotoxicity against human HCT116 cells after 48 hrs by WST-1 assay; format: functional, cell-based; settings: HCT-116, 48 h; method in brief: as §1

Work on `CCOC(=O)C(C)C(=O)c1cnccn1` (centres undefined) yielded an Activity [1] of -15.2%, an Activity [2] of -14.1% and an Activity [3] of 19%. The Activity [4] was 26.9%, the Activity [5] was 100% and the Activity [6] was 6.7%. The Activity [7] was 46.2%, the Activity [8] was 32.3% and the Activity [9] was 100%. The Activity [10] was 9.4%, the Activity [11] was 14.2% and the Activity [12] was 67.4%. For the same compound, the Activity [13] was -9.5%, the Activity [14] was 51.6% and the Activity [15] was 6.3%. The Activity [16] was 1.5%, the Activity [17] was 100% and the IC50 [18] was 3 µM. It also gave an IC50 [19] of 21.2 µM, an Activity [20] of 60.8% and an Activity [21] of 22.8%. The Activity [22] was 99.2%, the Activity [23] was 44.6% and the Activity [24] was 39.1%. It also gave an Activity [25] of 24%, an Activity [26] of 92.1% and an Activity [27] of 82.3%. The Activity [28] was 27.9%, the Activity [29] was 15.9% and the Activity [30] was 44.8%. It also gave an Activity [31] of 82.8%, an Activity [32] of -28.9% and an Activity [33] of 6.7%. The Activity [34] was -23.4%, the Activity [35] was 29.2% and the Activity [36] was 9.4%. It also gave an Activity [37] of 92.2%, an IC50 [38] of 3 µM and an Activity [39] of 87%. The Activity [40] was -6.8%, the Activity [41] was 67.8% and the Activity [42] was 90%. The Activity [43] was 38.6%, the Activity [44] was 85.3% and the IC50 [45] was 2.9 µM. The IC50 [46] was 2.8 µM, the Activity [47] was 55% and the Activity [48] was 18.8%. It also gave an Activity [49] of 13.6%, an Activity [50] of 2.9% and an Activity [51] of 10%. For the same compound, the Activity [52] was 8.3%, the Activity [53] was 3.6% and the IC50 [54] was 1.3 µM.

Reference: ChEMBL document CHEMBL2034859, “Simple, fast and efficient synthesis of β-keto esters from the esters of heteroaryl compounds, its antimicrobial study and cytotoxicity towards various cancer cell lines” (Bioorg Med Chem Lett, 2012)
